Results pooled from the literature.
Protocols differ between the studies behind these lines.

Structure (SMILES) | cell line | assay | conditions | endpoint | result
CC(C)(C)OC(=O)N1CCN(c2ccc(-c3cnc4[nH]cc(C(=O)c5ccc(F)cc5)c4c3)cn2)CC1 | A549 | cell growth or viability, MTT | 10 µM, 48 h | viability | 76.3%
Cc1cc(C)cc(COc2cc3c(cc2OCc2cc(C)cc(C)c2)[C@H]2C[C@](O)(Cc4cn(CC(=O)Nc5ccc(S(=O)(=O)F)cc5)nn4)C[C@H](C)N2CC3)c1 | PC-3 | cell growth or viability, MTT |  | IC50 | 1.33 µM
COc1ccc(C(=O)c2c[nH]c3ncc(-c4ccc(N5CCN(S(C)(=O)=O)CC5)nc4)cc23)cc1 | A549 | cell growth or viability, MTT | 10 µM, 48 h | viability | 80.2%
CCC(=O)Oc1cccc2c1C(=O)C=CC2=O | HFF-1 | cell growth or viability, MTT | 48 h | IC50 | 7.8 µM
CN1CCN(c2ccc(-c3cnc4[nH]cc(C(=O)c5ccc(F)cc5)c4c3)cc2)CC1 | A549 | cell growth or viability, MTT | 10 µM, 48 h | viability | 73%
CNC(=O)c1cc(Oc2ccc(NC(=O)Nc3cc(C(C)(C)C)nn3-c3ccc4ncccc4c3)c(F)c2)ccn1 | HUVEC | cell migration |  | IC50 | 2.2e-05 µM
Nc1nc2sc(CCCCc3ccc(C(=O)N[C@@H](CCC(=O)O)C(=O)O)cc3)cc2c(=O)[nH]1 | R2/PCFT4 | cell growth or viability | 96 h, pH 7.2 | IC50 | > 1 µM
N[C@@H](Cc1ccc(N(CCCl)CCCl)cc1)C(=O)O | PC-3 | cell growth or viability, CCK-8 | 48 h | IC50 | > 50 µM
C[C@@H]1C[C@@H]([C@H](O)CC2CC(=O)NC(=O)C2)C(=O)[C@@H](C)C1 | NIH3T3 | cell growth or viability, MTT | 24 h | IC50 | 0.8 µM
O=C(O)CCCc1ccc(N(CCCl)CCCl)cc1 | PC-3 | cell growth or viability, CCK-8 | 48 h | IC50 | > 50 µM
CC(=O)O[C@H]1C[C@H](O[C@H]2[C@@H](O)C[C@H](O[C@H]3[C@@H](O)C[C@H](O[C@H]4CC[C@@]5(C)[C@H](CC[C@@H]6[C@@H]5C[C@@H](O)[C@]5(C)[C@@H](C7=CC(=O)OC7)CC[C@]65O)C4)O[C@@H]3C)O[C@@H]2C)O[C@H](C)[C@H]1O[C@@H]1O[C@H](CO)[C@@H](O)[C@H](O)[C@H]1O | A549 | cell growth or viability, MTT | 5 µM, 24 h | inhibition | 74.8%
CCCCCCCCc1ccc(C(=O)Nc2ccccc2C(=O)OCC)cc1 | PC-3 | cell growth or viability, MTT | 72 h | IC50 | > 100 µM
O=C(O)CCn1cc(C(=O)c2ccc(F)cc2)c2cc(-c3ccc(N4CCNCC4)nc3)cnc21 | A549 | cell growth or viability, MTT | 10 µM, 48 h | viability | 88.5%
Cc1cc(C)cc(COc2cc3c(cc2OCc2cc(C)cc(C)c2)[C@H]2C[C@](O)(Cc4cn(-c5ccc(S(=O)(=O)F)cc5)nn4)C[C@H](C)N2CC3)c1 | PC-3 | cell growth or viability, MTT |  | IC50 | 0.392 µM
Nc1nc2c(c(=O)[nH]1)C[C@@H](CCc1ccc(C(=O)N[C@@H](CCC(=O)O)C(=O)O)cc1)CN2 | R2/PCFT4 | cell growth or viability | 96 h, pH 7.2 | IC50 | 0.248 µM
O=C1C=CC(=O)c2ccccc21 | HFF-1 | cell growth or viability, MTT | 48 h | IC50 | 26.7 µM
O=C(c1ccc(F)cc1)c1c[nH]c2ncc(-c3ccnc(N4CCOCC4)c3)cc12 | A549 | cell growth or viability, MTT | 10 µM, 48 h | viability | 94.1%
